In ChEMBL document CHEMBL1800062, “Structure-activity relationships of carboline and carbazole derivatives as a novel class of ATP-competitive kinesin spindle protein inhibitors” (J Med Chem, 2011):
The source made the active and inactive calls. The calls are words filed in the database; no cut-off is given here.

Assays:
HeLa [1] = test: Antimitotic activity in human HeLa cells assessed as formation of monopolar spindles at 4 uM after 24 hrs using DAPI staining by fluorescent microscopic analysis; format: functional, cell-based
Outline: (§1)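 HeLa given the stated inhibitor concentration for 24 h on glass chamber slides (DMSO final 0.4% v/v), then fixed in paraformaldehyde and cold methanol. Microtubules stained with anti-α-tubulin DM1A, mitotic chromosomes stained with anti-phospho-H3 Ser10, DNA stained with DAPI. Monopolar spindle phenotype in mitotically arrested cells scored by fluorescence microscopy.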

[2] = biological target: T1, Kinesin-like protein KIF11 (Homo sapiens) (UniProt P52732); test: Inhibition of C-terminally His6-tagged microtubule-activated KSP motor domain ATPase activity assessed as ATP hydrolysis by Lineweaver-Burk plot analysis
T1 sequence (whole entry): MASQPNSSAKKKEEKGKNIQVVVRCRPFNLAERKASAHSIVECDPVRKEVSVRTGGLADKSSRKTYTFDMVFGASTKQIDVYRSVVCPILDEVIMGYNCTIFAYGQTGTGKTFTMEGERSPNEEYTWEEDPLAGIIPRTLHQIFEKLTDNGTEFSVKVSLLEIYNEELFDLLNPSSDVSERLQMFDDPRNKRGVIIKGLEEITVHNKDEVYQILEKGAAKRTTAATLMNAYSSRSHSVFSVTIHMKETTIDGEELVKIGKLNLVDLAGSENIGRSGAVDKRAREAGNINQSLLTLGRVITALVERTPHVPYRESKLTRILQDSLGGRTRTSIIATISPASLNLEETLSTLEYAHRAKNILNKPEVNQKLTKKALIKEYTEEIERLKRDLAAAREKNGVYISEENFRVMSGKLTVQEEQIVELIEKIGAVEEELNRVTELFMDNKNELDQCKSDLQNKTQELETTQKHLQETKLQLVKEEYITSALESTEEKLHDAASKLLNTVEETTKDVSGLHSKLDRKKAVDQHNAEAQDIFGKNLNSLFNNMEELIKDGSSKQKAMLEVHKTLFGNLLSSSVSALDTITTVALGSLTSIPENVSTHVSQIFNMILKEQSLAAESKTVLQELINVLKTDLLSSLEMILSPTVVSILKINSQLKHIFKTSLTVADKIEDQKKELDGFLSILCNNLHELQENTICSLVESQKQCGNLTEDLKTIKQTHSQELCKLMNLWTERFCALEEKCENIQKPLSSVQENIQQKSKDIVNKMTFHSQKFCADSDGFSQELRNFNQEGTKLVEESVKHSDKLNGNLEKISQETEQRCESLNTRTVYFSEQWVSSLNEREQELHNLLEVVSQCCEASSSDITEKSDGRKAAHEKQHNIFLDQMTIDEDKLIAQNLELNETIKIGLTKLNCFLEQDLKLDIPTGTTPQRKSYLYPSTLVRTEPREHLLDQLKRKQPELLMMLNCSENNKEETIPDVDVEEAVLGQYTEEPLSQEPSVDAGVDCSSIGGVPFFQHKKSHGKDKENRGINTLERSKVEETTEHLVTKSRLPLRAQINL
Outline: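 Steady-state coupled assay with 80 nM bacterially expressed KSP motor domain and 400 nM taxol-stabilized microtubules. Buffer: 50 mM PIPES pH 6.9, 2.5 mM KCl, 1 mM MgCl₂, PEP, NADH, DTT, 8 μM taxol, pyruvate kinase/lactate dehydrogenase. ATP varied, with or without inhibitor; A340 read every 5 s. Rates from linear least-squares fits, fitted to Michaelis–Menten and shown as Lineweaver–Burk plots.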

HeLa [3] = test: Antimitotic activity in human HeLa cells assessed as formation of monopolar spindles at 2 uM after 24 hrs using DAPI staining by fluorescent microscopic analysis; format: functional, cell-based; outline: as §1

`NC(=O)Nc1ccc2c(c1)[nH]c1cc(C(F)(F)F)ccc12` was tested, and the Activity (HeLa [1]) was “Active”.
`O=C1CCc2cc3c(cc2N1)[nH]c1cc(C(F)(F)F)ccc13` was tested, and the inhibition [2] was “Active”.
For `O=C1CCc2c(ccc3c2[nH]c2cc(C(F)(F)F)ccc23)N1`, the Activity (HeLa [3]) was “Active”.
